Results taken from ChEMBL document CHEMBL1122347, “synthesis and antihypertensive activity of 2-sulfonamido- and 2-sulfamido-1,3,4,6,7,11b alpha-hexahydro-2H-benzo[a]quinolizines” (1983).
Several values for one entry are separate records, joined by “and”; a condition that tells them apart may be missing. Equal entries are not always repeated. Activity calls are given as the source filed them. The rule behind the calls is not given here.

Tests used:
Rattus norvegicus [1] = assay: Antihypertensive activity in DOCA/saline rat dosed at 25 mg/kg, administered perorally expressed as percent fall in blood pressure after 6 h; NS is not significant; type: functional, organism-based; set-up: dose 25 mg/kg
Procedure, shortened: (§1)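 Hypertensive rats were kept only if systolic pressure was at least 155 mmHg, in groups of four. They were dosed orally in 0.5% (hydroxypropyl)methylcellulose/0.9% saline vehicle (10 mL/kg), with a vehicle-alone control. Systolic pressure was measured by tail-cuff with a pneumatic pulse transducer in 37 °C housing before dosing and at 2, 6 and 24 h. Heart rate was taken from pulse traces. Means ± SE; ANOVA against control, p > 0.05 nonsignificant.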

Rattus norvegicus [2] = assay: Antihypertensive activity in DOCA/saline rat dosed at 25 mg/kg, administered perorally expressed as percent fall in blood pressure after 2 h; NS is not significant; type: functional, organism-based; set-up: dose 25 mg/kg; procedure, shortened: as §1
Rattus norvegicus [3] = assay: Antihypertensive activity in DOCA/saline rat dosed at 50 mg/kg, administered perorally expressed as percent fall in blood pressure after 2 h; type: functional; conditions: route oral; procedure, shortened: as §1
Rattus norvegicus [4] = assay: Antihypertensive activity in DOCA/saline rat dosed at 50 mg/kg, administered perorally expressed as percent fall in blood pressure after 6 h; NS is not significant; type: functional, organism-based; set-up: dose 50 mg/kg; procedure, shortened: as §1
Rattus norvegicus [5] = assay: Antihypertensive activity in DOCA/saline rat dosed at 25 mg/kg, administered perorally expressed as percent rise in heart rate after 2 h; NS is not significant; type: functional, organism-based; set-up: dose 25 mg/kg; procedure, shortened: as §1
Rattus norvegicus [6] = assay: Antihypertensive activity in DOCA/saline rat dosed at 25 mg/kg, administered perorally expressed as percent rise in heart rate after 6 h; NS is not significant; type: functional, organism-based; set-up: dose 25 mg/kg; procedure, shortened: as §1
Rattus norvegicus [7] = assay: Antihypertensive activity in DOCA/saline rat dosed at 50 mg/kg, administered perorally expressed as percent rise in heart rate after 6 h; type: functional; conditions: route oral; procedure, shortened: as §1
Rattus norvegicus [8] = assay: Antihypertensive activity in DOCA/saline rat dosed at 50 mg/kg, po administered perorally expressed as percent rise in heart rate after 2 h; type: functional; procedure, shortened: as §1
Rattus norvegicus [9] = assay: Antihypertensive activity in DOCA/saline rat dosed at 25 mg/kg, administered perorally expressed as percent fall in blood pressure after 2 h; type: functional; conditions: route oral; procedure, shortened: as §1
Rattus norvegicus [10] = assay: Antihypertensive activity in DOCA/saline rat dosed at 50 mg/kg, administered perorally expressed as percent fall in blood pressure after 6 h; type: functional; conditions: route oral; procedure, shortened: as §1
Rattus norvegicus [11] = assay: Antihypertensive activity in DOCA/saline rat dosed at 25 mg/kg, po administered perorally expressed as percent rise in heart rate after 6 h; NS is not significant; type: functional, organism-based; set-up: dose 25 mg/kg; procedure, shortened: as §1
Rattus norvegicus [12] = assay: (§2) Antihypertensive activity in DOCA/saline rat dosed at 50 mg/kg, administered perorally expressed as percent rise in heart rate after 2 h; NS is not significant; type: functional, organism-based; set-up: dose 50 mg/kg; procedure, shortened: as §1
Rattus norvegicus [13] = assay: as §2; type: functional, organism-based; set-up: dose 50 mg/kg; procedure, shortened: as §1; remark: listed apart in the source
Rattus norvegicus [14] = assay: Antihypertensive activity in DOCA/saline rat dosed at 50 mg/kg, administered perorally expressed as percent rise in heart rate after 6 h; NS is not significant,; type: functional, organism-based; set-up: dose 50 mg/kg; procedure, shortened: as §1
Rattus norvegicus [15] = assay: Antihypertensive activity in DOCA/saline rat dosed at 50 mg/kg, administered perorally expressed as percent fall in blood pressure after 2 h; NS is not significant; type: functional, organism-based; set-up: dose 50 mg/kg; procedure, shortened: as §1
Rattus norvegicus [16] = assay: Antihypertensive activity in DOCA/saline rat dosed at 50 mg/kg, administered perorally expressed as percent rise in heart rate after 6 h; NS is not significant; type: functional, organism-based; set-up: dose 50 mg/kg; procedure, shortened: as §1
Rattus norvegicus [17] = assay: Antihypertensive activity in DOCA/saline rat dosed at 50 mg/kg, administered perorally expressed as percent rise in heart rate after 2 h; type: functional; conditions: route oral; procedure, shortened: as §1
Rattus norvegicus [18] = assay: Antihypertensive activity in DOCA/saline rat dosed at 10 mg/kg, administered perorally expressed as percent fall in blood pressure after 2 h; type: functional; conditions: route oral; procedure, shortened: as §1
Rattus norvegicus [19] = assay: Antihypertensive activity in DOCA/saline rat dosed at 10 mg/kg, administered perorally expressed as percent fall in blood pressure after 6 h; NS is not significant; type: functional, organism-based; set-up: dose 10 mg/kg; procedure, shortened: as §1
Rattus norvegicus [20] = assay: Antihypertensive activity in DOCA/saline rat dosed at 25 mg/kg, administered perorally expressed as percent fall in blood pressure after 6 h; type: functional; conditions: route oral; procedure, shortened: as §1
Rattus norvegicus [21] = assay: Antihypertensive activity in DOCA/saline rat dosed at 50 mg/kg, administered perorally expressed as percent rise in heart rate after 2 h; NS is not significant,; type: functional, organism-based; set-up: dose 50 mg/kg; procedure, shortened: as §1
Rattus norvegicus [22] = assay: Antihypertensive activity in DOCA/saline rat dosed at 10mg/kg, administered perorally expressed as percent rise in heart rate after 2 h; type: functional; procedure, shortened: as §1
Rattus norvegicus [23] = assay: Antihypertensive activity in DOCA/saline rat dosed at 10 mg/kg, administered perorally expressed as percent rise in heart rate after 6 h; NS is not significant; type: functional, organism-based; set-up: dose 10 mg/kg; procedure, shortened: as §1
Rattus norvegicus [24] = assay: Antihypertensive activity in DOCA/saline rat dosed at 25 mg/kg, po administered perorally expressed as percent rise in heart rate after 2 h; NS is not significant; type: functional, organism-based; set-up: dose 25 mg/kg; procedure, shortened: as §1
Rattus norvegicus [25] = organism: Rattus norvegicus; conditions: 2 mg/kg
Rattus norvegicus [26] = organism: Rattus norvegicus; conditions: Heart, 2 mg/kg
Rattus norvegicus [27] = assay: Antihypertensive activity in DOCA/saline rat dosed at 10 mg/kg, administered perorally expressed as percent fall in blood pressure after 2 h; NS is not significant; type: functional, organism-based; set-up: dose 10 mg/kg; procedure, shortened: as §1
Rattus norvegicus [28] = assay: Antihypertensive activity in DOCA/saline rat dosed at 10mg/kg, administered perorally expressed as percent fall in blood pressure after 6 h; NS is not significant; type: functional, organism-based; procedure, shortened: as §1
Rattus norvegicus [29] = assay: Antihypertensive activity in DOCA/saline rat dosed at 50 mg/kg administered perorally expressed as percent rise in heart rate after 2 h; NS is not significant; type: functional, organism-based; set-up: dose 50 mg/kg; procedure, shortened: as §1
Rattus norvegicus [30] = assay: Antihypertensive activity in DOCA/saline rat dosed at 50 mg/kg, po expressed as percent fall in blood pressure after 2 h; type: functional; procedure, shortened: as §1
Rattus norvegicus [31] = assay: Antihypertensive activity in DOCA/saline rat dosed at 50 mg/kg, po expressed as percent fall in blood pressure after 6 h; NS is not significant; type: functional, organism-based; set-up: dose 50 mg/kg; procedure, shortened: as §1
Rattus norvegicus [32] = assay: Antihypertensive activity in DOCA/saline rat dosed at 50 mg/kg, po expressed as percent rise in heart rate after 6 h; NS is not significant; type: functional, organism-based; set-up: dose 50 mg/kg; procedure, shortened: as §1
Rattus norvegicus [33] = assay: Antihypertensive activity in DOCA/saline rat dosed at 50 mg/kg, po expressed as percent rise in heart rate after 2 h; type: functional; procedure, shortened: as §1

SMILES	Decrease in blood pressure (Rattus norvegicus [3])	Decrease in blood pressure (Rattus norvegicus [4])	Decrease in blood pressure (Rattus norvegicus [10])	Rise HR (Rattus norvegicus [13])	Decrease in blood pressure (Rattus norvegicus [15])	Rise HR (Rattus norvegicus [16])	other results
CCCS(=O)(=O)N(C)[C@@H]1CCN2CCc3ccccc3[C@@H]2C1.Cl	38%	inactive					Decrease in blood pressure (Rattus norvegicus [1]): inactive; Decrease in blood pressure (Rattus norvegicus [2]): inactive; Rise HR (Rattus norvegicus [5]): inactive; Rise HR (Rattus norvegicus [6]): inactive; Rise HR (Rattus norvegicus [7]): 21%; Rise HR (Rattus norvegicus [8]): 15%
CCS(=O)(=O)N[C@@H]1CCN2CCc3ccccc3[C@@H]2C1.Cl			43%	inactive			Decrease in blood pressure (Rattus norvegicus [1]): inactive; Decrease in blood pressure (Rattus norvegicus [9]): 42%; Decrease in blood pressure (Rattus norvegicus [3]; 50 mg/kg): 56% and 37%; Rise HR (Rattus norvegicus [5]): inactive; Rise HR (Rattus norvegicus [11]): inactive; Rise HR (Rattus norvegicus [12]): inactive; Rise HR (Rattus norvegicus [7]): 22%; Rise HR (Rattus norvegicus [14]): inactive
O=S(=O)(Nc1ccccc1)N[C@@H]1CCN2CCc3ccccc3[C@@H]2C1		inactive		inactive	inactive	inactive	
CCCS(=O)(=O)N[C@@H]1CCN2CCc3ccccc3[C@@H]2C1.Cl	28%		46%			inactive	Rise HR (Rattus norvegicus [17]): 14%
O=S(=O)(N[C@@H]1CCN2CCc3ccccc3[C@@H]2C1)c1ccccc1		inactive		inactive	inactive	inactive	
CS(=O)(=O)N[C@@H]1CCN2CCc3ccccc3[C@@H]2C1.Cl	53%		68%				Decrease in blood pressure (Rattus norvegicus [18]): 28%; Decrease in blood pressure (Rattus norvegicus [19]): inactive; Decrease in blood pressure (Rattus norvegicus [9]): 50%; Decrease in blood pressure (Rattus norvegicus [20]): 50%; Increase in heart rate (Rattus norvegicus [21]): Not significant; Rise HR (Rattus norvegicus [22]): 39%; Rise HR (Rattus norvegicus [23]): inactive; Rise HR (Rattus norvegicus [6]): inactive; Rise HR (Rattus norvegicus [24]): inactive; Increase in heart rate (Rattus norvegicus [16]): inactive
CCS(=O)(=O)N(C)[C@@H]1CCN2CCc3ccccc3[C@@H]2C1.Cl							Decrease in blood pressure (Rattus norvegicus [1]): inactive; Decrease in blood pressure (Rattus norvegicus [9]): 36%; Rise HR (Rattus norvegicus [5]): inactive; Rise HR (Rattus norvegicus [6]): inactive
NNc1nncc2ccccc12							Decrease in blood pressure (Rattus norvegicus [25]): inactive; Rise HR (Rattus norvegicus [26]): inactive
CN([C@@H]1CCN2CCc3ccccc3[C@@H]2C1)S(C)(=O)=O		inactive		inactive	inactive	inactive	
Cl.O=S(=O)(N[C@@H]1CCN2CCc3ccccc3[C@@H]2C1)N1CCCC1		inactive			inactive	inactive	Rise HR (Rattus norvegicus [17]): 22%
Cl.NS(=O)(=O)N[C@@H]1CCN2CCc3ccccc3[C@@H]2C1	48%		50%			inactive	Decrease in blood pressure (Rattus norvegicus [27]): inactive; Rise HR (Rattus norvegicus [22]): 24%; Rise HR (Rattus norvegicus [23]): inactive; Rise HR (Rattus norvegicus [17]): 24%; Decrease in blood pressure (Rattus norvegicus [28]): inactive
CS(=O)(=O)N[C@@H]1CCN2CCc3ccc(Cl)cc3[C@@H]2C1		inactive		inactive	inactive	inactive	
CNS(=O)(=O)N[C@@H]1CCN2CCc3ccccc3[C@@H]2C1.Cl	35%		18%			inactive	Rise HR (Rattus norvegicus [17]): 23%
CS(=O)(=O)N[C@H]1CCN2CCc3ccccc3[C@@H]2C1		inactive			inactive		Rise HR (Rattus norvegicus [29]): inactive; Rise HR (Rattus norvegicus [14]): inactive
CCN(CC)S(=O)(=O)N[C@@H]1CCN2CCc3ccccc3[C@@H]2C1.Cl	29%	inactive		inactive		inactive	
CN(C)S(=O)(=O)N[C@@H]1CCN2CCc3ccccc3[C@@H]2C1.Cl	45%		31%	inactive		inactive	
Cc1ccc(N(CC2=NCCN2)c2cccc(O)c2)cc1 [PHENTOLAMINE]							Decrease in blood pressure (Rattus norvegicus [30]): 36%; Decrease in blood pressure (Rattus norvegicus [31]): inactive; Rise HR (Rattus norvegicus [32]): inactive; Rise HR (Rattus norvegicus [33]): 23%
Cl.O=S(=O)(N[C@H]1CCN2CCc3ccccc3[C@@H]2C1)c1ccccc1			18%	inactive	inactive	inactive	
COc1cc2c(cc1OC)[C@@H]1C[C@H](NS(N)(=O)=O)CCN1CC2.Cl	22%	inactive		inactive		inactive	
CCS(=O)(=O)N[C@H]1CCN2CCc3ccccc3[C@@H]2C1		inactive		inactive	inactive	inactive	
COc1cc2c(cc1OC)[C@@H]1C[C@H](NS(C)(=O)=O)CCN1CC2.Cl	44%		35%			inactive	Rise HR (Rattus norvegicus [17]): 16%
